This is a sample that favours compounds with a hit; in the whole collection about 1.8% have one here.
NR2E3 ag-1 – NR2E3 agonists in two-hybrid cells, primary screen, cell-based, luminescence, CHO-S, Gal4-NCOR/VP16-NR2E3 | Photoreceptor-specific nuclear receptor (Homo sapiens), Q9Y5X4 | luciferase | inhibition of corepressor binding, % at 3.98 µM | 0.35% of 360,000 active;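 active = inhibition above the mean of all tested compounds plus 3 SD, cut at about 70% in these data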;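 note: higher means lower luciferase signal from less NR2E3 corepressor binding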
Target sequence (Q9Y5X4 whole entry, looked up, the tested form may be a part): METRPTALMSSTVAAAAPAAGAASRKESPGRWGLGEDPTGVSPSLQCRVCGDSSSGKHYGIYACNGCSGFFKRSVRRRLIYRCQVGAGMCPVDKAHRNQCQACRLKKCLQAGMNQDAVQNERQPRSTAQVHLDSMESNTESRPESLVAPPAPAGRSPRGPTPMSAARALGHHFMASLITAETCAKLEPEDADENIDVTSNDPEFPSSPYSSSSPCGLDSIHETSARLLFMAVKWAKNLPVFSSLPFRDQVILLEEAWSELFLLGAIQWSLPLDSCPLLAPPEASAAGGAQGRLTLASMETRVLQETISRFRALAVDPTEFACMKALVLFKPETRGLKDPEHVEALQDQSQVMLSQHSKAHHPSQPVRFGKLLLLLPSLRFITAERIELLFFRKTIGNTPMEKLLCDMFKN
GalR3 antag – GalR3 antagonists in HEK293 cells, primary screen, cell-based, fluorescence readout; HEK293 GalR3-CNG cAMP membrane potential fluorescence; galR3 body fused to GalR1 C-terminus; inhibition, % at 3 µM; 0.44% of 360,000 active; Galanin receptor type 3 (Homo sapiens), O60755;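 active = inhibition above the screen-wide average plus 3 SD, cut at about 13% in these data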;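 note: forskolin and galanin both at EC90 stimulate the cells; cAMP rise reported by CNG channel membrane potential dye signal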
PG9 binder – binders of HIV-1 gp120 antibody PG9, primary screen, biochemical, TR-FRET | HIV-1 gp120 / PG9 antibody interaction | TR-FRET gp120-PG9 antibody binding | inhibition, % at 6.7 µM | 0.43% of 360,000 active | AID 624416, 2012; in the data active = inhibition above about 8.5%
Rev-erbA mod – modulators of Rev-erb alpha DNA binding, primary screen, biochemical, FITC-DNA, fluorescence polarization, uHTS; Rev-erbα–FITC-DNA binding, 90 min; 0.79% of 370,000 active; Nuclear receptor subfamily 1 group D member 1 (Homo sapiens), P20393; AID 1259318, 2017; activity, % at 10 µM;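 active = activity above about 14%, limit read from the data; passing the limit was not always enough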
NR2E3 ag-2 – inhibitors of NR2E3-RetCOR corepressor binding, primary screen, NR2E3 agonist project, biochemical, TR-FRET, GST-NR2E3, biotin-RetCOR. Photoreceptor-specific nuclear receptor (Homo sapiens), Q9Y5X4. 1536-well. inhibition of corepressor binding, % at 4.78 µM. 0.12% of 320,000 active;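 active = percent inhibition above the cutoff of mean plus 3 SD of all tested compounds, set per screening campaign, cut at about 20% in these data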
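System: GST-NR2E3 and biotin-RetCOR proteins; probe or stimulus: 7 nM biotin-RetCOR; doses: compound at 4.8 µM, single dose; schedule: Compound–protein incubation for 5 h at 4 °C; detection: time-resolved FRET; read-out: percent inhibition; controls: biotin wells as high control, 0.6% DMSO wells as low control; format: 1536-well plates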
Rev-erbA confirm – modulators of Rev-erb alpha DNA binding, confirmation, biochemical, FITC-DNA, fluorescence polarization, single point. shares compounds with Rev-erbA mod. 90 min. activation, % at 25 µM. 61% of 3,000 active. AID 1259319, 2017;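 active = activation at or above a set limit, or at least 3 SD above the negative control mean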
RORg counter – modulation of RORgamma DNA binding, dose response, counter-screen for Rev-erb alpha modulator project, biochemical, fluorescence polarization, FITC-DNA | shares compounds with Rev-erbA mod | purified RORgamma protein-FITC-DNA binding | IC50, µM | 8% of 910 active | AID 1259320, 2017;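 active = Compounds whose fitted half-maximal concentration for disrupting protein-DNA binding is below 10 micromolar; the record names Rev-erb in its text, so the target is in doubt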
Numbers stand for hits.

For O=C(Nc1ccccc1)c1cc2c(=O)c3ccccc3oc2nc1C(F)(F)F the results were NR2E3 ag-1 inactive, GalR3 antag inactive, PG9 binder inactive, Rev-erbA mod 46, NR2E3 ag-2 inactive, Rev-erbA confirm 34 and RORg counter inactive.
`Cc1ccn2c(NC3CCCCC3)c(-c3ccc(SC4CCCCC4)cc3)nc2c1` gave NR2E3 ag-1 inactive, GalR3 antag inactive, PG9 binder inactive, Rev-erbA mod 32.8 and Rev-erbA confirm 14.7.
For C=CCn1cc(/C=C/c2cc[n+](C)cc2)c2ccccc21 the results were NR2E3 ag-1 inactive, GalR3 antag inactive, PG9 binder inactive, Rev-erbA mod 167.9, NR2E3 ag-2 inactive, Rev-erbA confirm 143.3 and RORg counter inactive.
Screening Cc1cc(NC(=O)COc2ccc3c(C)c(C)c(=O)oc3c2)no1 returned NR2E3 ag-1 inactive, GalR3 antag inactive, PG9 binder inactive and Rev-erbA mod inactive.
Screening C=C(C)[C@@H]1CC2=C(OC)C(CC=C(C)C)(CC=C(C)C)C(=O)C(C(=O)c3ccccc3)=C2O1 returned Rev-erbA mod inactive.
Cc1c(C(C)c2ccccc2O)c2ccccc2n1C (stereo unspecified) was read as Rev-erbA mod inactive.
For CC(C)Nc1nc(-c2cccnc2)nc(-c2ccc(Cl)cc2)c1C#N the results were NR2E3 ag-1 inactive, GalR3 antag inactive, PG9 binder inactive, Rev-erbA mod 247, NR2E3 ag-2 inactive, Rev-erbA confirm 55 and RORg counter inactive.
O=C(Nc1ccc(F)cc1)Nc1ccc(Oc2ncnc3cc(Cl)ccc23)nc1 was read as NR2E3 ag-1 inactive, GalR3 antag inactive, PG9 binder inactive, Rev-erbA mod 51, NR2E3 ag-2 inactive and Rev-erbA confirm inactive.
COCCN(C(=O)COc1ccc(Cl)cc1)c1nnc(-c2cccnc2)s1 was read as NR2E3 ag-1 inactive, GalR3 antag inactive, PG9 binder inactive, Rev-erbA mod 24, NR2E3 ag-2 inactive and Rev-erbA confirm inactive.
COC(=O)C1=C(C)N(Cc2cccc(C(F)(F)F)c2)C(=NCc2ccccc2C(F)(F)F)NC1c1cccc(F)c1 (stereo unspecified) was read as GalR3 antag inactive, PG9 binder inactive and Rev-erbA mod inactive.
CCN1/C(=C\C=C2\C(=O)N(C)C(=S)N2C)Sc2ccccc21 was read as NR2E3 ag-1 inactive, GalR3 antag inactive, PG9 binder inactive, Rev-erbA mod inactive and NR2E3 ag-2 inactive.
For Cc1ccc(S(=O)(=O)n2ccc3c(OCCOCCSCC(NC(=O)OC(C)(C)C)C(=O)O)cccc32)cc1 (stereo unspecified) the results were NR2E3 ag-1 inactive, GalR3 antag inactive, PG9 binder inactive, Rev-erbA mod inactive and NR2E3 ag-2 inactive.
O=C(NCc1ccc(C(=O)N2CCOCC2)cc1)c1cccc(Br)c1 was read as Rev-erbA mod inactive.
Cc1ccc2nc(-c3ccccc3O)c(Nc3ccc4c(c3)OCCO4)n2c1 was read as NR2E3 ag-1 inactive, GalR3 antag inactive, PG9 binder inactive, Rev-erbA mod inactive and NR2E3 ag-2 inactive.
CC(=O)Nc1ccc(-c2nn[nH]n2)cc1 was read as NR2E3 ag-1 inactive, GalR3 antag inactive, PG9 binder inactive, Rev-erbA mod inactive and NR2E3 ag-2 inactive.
Screening CCn1cc(/C=C/c2cc[n+](C)cc2)c2ccccc21 returned NR2E3 ag-1 inactive, GalR3 antag inactive, PG9 binder inactive, Rev-erbA mod 178.8, NR2E3 ag-2 inactive, Rev-erbA confirm 160.5 and RORg counter inactive.
`CC(C)CCN1C(=O)c2cccc3c(N)ccc(c23)C1=O` gave NR2E3 ag-1 inactive, GalR3 antag inactive, PG9 binder inactive, Rev-erbA mod 139, NR2E3 ag-2 inactive, Rev-erbA confirm 132 and RORg counter inactive.
For N#Cc1ccc(-c2ccc(F)cc2)nc1SCC(=O)Nc1sc2c(c1C#N)CCC2 the results were NR2E3 ag-1 inactive, GalR3 antag inactive, PG9 binder inactive, Rev-erbA mod 32, NR2E3 ag-2 inactive and Rev-erbA confirm 21.
Screening CCc1nc2sc3c(c2c(=S)[nH]1)CC(C)(C)OC3 returned NR2E3 ag-1 inactive, GalR3 antag inactive, PG9 binder inactive and Rev-erbA mod inactive.
`N=c1c2c(ccn1CCCc1ccccc1)Oc1ccc3ccccc3c1C2c1ccccc1` (stereo unspecified) gave Rev-erbA mod inactive.
Screening COc1ccc(N(Cc2cc3cccc(C)c3[nH]c2=O)S(=O)(=O)c2ccc(Cl)cc2)cc1 returned NR2E3 ag-1 inactive, GalR3 antag inactive, PG9 binder inactive, Rev-erbA mod 21, NR2E3 ag-2 inactive and Rev-erbA confirm inactive.
Screening CC(=O)C1=C(C)N(Cc2ccc(Cl)cc2)C(=S)NC1c1cccc(Br)c1 (stereo unspecified) returned GalR3 antag inactive, PG9 binder inactive and Rev-erbA mod inactive.
For C=CCN1[C@H](CO)[C@H](c2ccc(C#CC3(O)CCCC3)cc2)[C@@H]1C#N the results were Rev-erbA mod inactive.
N#C/C(=C(/O)C(Cl)c1ccccc1)c1nc2ccccc2s1 (stereo unspecified) was read as NR2E3 ag-1 inactive, GalR3 antag inactive, PG9 binder inactive, Rev-erbA mod 76.3, NR2E3 ag-2 inactive, Rev-erbA confirm 48.9 and RORg counter inactive.
Screening CC(=O)Nc1ccc(S(=O)(=O)N2C(=O)c3cccc4cccc2c34)cc1 returned GalR3 antag inactive, PG9 binder inactive, Rev-erbA mod 33, NR2E3 ag-2 inactive and Rev-erbA confirm inactive.
For CCN1C(=O)c2cccc3c(Cl)ccc(c23)C1=O the results were NR2E3 ag-1 inactive, GalR3 antag inactive, PG9 binder inactive, Rev-erbA mod 41, NR2E3 ag-2 inactive and Rev-erbA confirm 30.
N#Cc1cccc(NC(=O)COC(=O)c2ccccc2Sc2ccccc2C#N)c1 was read as NR2E3 ag-1 inactive, GalR3 antag inactive, PG9 binder inactive, Rev-erbA mod 37, NR2E3 ag-2 inactive and Rev-erbA confirm 21.
Cc1nc(C)c(-c2ccc(SCC(=O)Nc3cccc(Cl)c3)nn2)s1 was read as NR2E3 ag-1 inactive, GalR3 antag inactive, PG9 binder inactive, Rev-erbA mod 24.3, NR2E3 ag-2 inactive and Rev-erbA confirm inactive.
For Cc1ccc(C(=O)Nc2cccc(C(F)(F)F)c2)cc1NC(=O)c1nccn1C the results were NR2E3 ag-1 inactive, GalR3 antag inactive, PG9 binder inactive, Rev-erbA mod 20, NR2E3 ag-2 inactive, Rev-erbA confirm 23 and RORg counter inactive.
